FAK blocker: blocks human focal adhesion kinase activity. Q05397. biochemical FAK kinase activity assay. inhibition, %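 (tested at 7 µM)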. 97,000 tested, 0.84% active. AID 727; in the data active = inhibition above about 19%;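 also: 0% = DMSO and 100% = reference compound high control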
Pyk2 oligo antag: antagonists of human Pyk2 oligomerization | AID 1347419 | z-score (the deposit names both 25 µM and 10 µM) | Q14289 | 99,000 tested, 0.83% active | Q293 cells, Pyk2 FERM NanoBiT luminescence; active compounds read low;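 active = Z-score of -3 or lower, scaled per plate to the spread of control and sample wells; inactive = z-score above -3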;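 also: negative z-score means lost luminescence so less FERM oligomerization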
Target sequence (Q14289 whole entry, looked up): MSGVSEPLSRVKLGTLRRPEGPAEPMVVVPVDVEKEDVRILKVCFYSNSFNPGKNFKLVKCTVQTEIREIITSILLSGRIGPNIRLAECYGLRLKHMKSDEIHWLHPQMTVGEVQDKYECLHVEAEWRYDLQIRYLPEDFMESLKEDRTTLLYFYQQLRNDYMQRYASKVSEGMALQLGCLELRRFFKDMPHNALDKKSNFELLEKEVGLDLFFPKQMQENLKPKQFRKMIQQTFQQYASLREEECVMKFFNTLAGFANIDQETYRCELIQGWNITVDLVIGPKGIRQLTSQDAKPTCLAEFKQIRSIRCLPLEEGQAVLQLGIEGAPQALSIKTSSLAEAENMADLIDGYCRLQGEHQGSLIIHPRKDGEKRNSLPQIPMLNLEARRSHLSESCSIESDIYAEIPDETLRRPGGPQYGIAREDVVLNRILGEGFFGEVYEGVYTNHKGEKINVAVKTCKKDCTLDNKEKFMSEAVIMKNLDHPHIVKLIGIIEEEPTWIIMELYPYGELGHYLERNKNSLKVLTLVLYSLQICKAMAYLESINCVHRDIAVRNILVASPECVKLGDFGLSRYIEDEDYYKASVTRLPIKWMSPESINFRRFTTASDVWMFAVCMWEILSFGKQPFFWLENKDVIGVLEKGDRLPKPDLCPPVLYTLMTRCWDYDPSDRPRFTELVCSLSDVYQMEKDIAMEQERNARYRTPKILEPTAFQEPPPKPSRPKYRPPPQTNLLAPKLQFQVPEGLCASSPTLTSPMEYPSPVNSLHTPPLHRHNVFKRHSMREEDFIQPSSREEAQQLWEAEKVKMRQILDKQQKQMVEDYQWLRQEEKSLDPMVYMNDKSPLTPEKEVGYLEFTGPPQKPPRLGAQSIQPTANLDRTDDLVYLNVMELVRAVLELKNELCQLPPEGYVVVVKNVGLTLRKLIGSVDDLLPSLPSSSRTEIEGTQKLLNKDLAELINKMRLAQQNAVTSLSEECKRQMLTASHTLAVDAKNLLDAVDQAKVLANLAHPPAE
PostGolgi ctrl: yeast control strain growth, post-Golgi counter-screen; inhibition, % at 10 µM; 98,000 tested, 5% active; efflux-deficient yeast background strain, growth absorbance A615, 16 h
PostGolgi yeast: growth inhibition of a yeast mutant, post-Golgi transport screen; inhibition, % at 10 µM; post-Golgi transport phenotypic cell assay; 98,000 tested, 0.9% active; AID 739;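 also: yeast cells grown in 1536-well plates; yeast grown about 18 h at 30C before absorbance read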
Calb biofilm kill: kills Candida albicans biofilms | 85,000 tested, 0.14% active | inhibition, % at 6 µM | C. albicans biofilm + clotrimazole, Alamar Blue;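 active = inhibition above 20%; inactive = inhibition below 20%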;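 also: preformed 24 hr biofilms exposed to compound for 48 hr; 0% = biofilm without compound and 100% = blank killed by clotrimazole plus chlorhexidine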
Ecoli tolC: growth inhibitors of E. coli BW25113 tolC mutant; OD615; growth inhibition, % at 10 µM (by protocol); 65,000 tested, 2.2% active; AID 573;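 active = growth inhibition at or above a cutoff equal to the mean over every tested compound plus 3 SD, cut at about 60% in these data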;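 also: growth measured after 20 h incubation at 37 °C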
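test system = E. coli BW25113 ΔtolC::kan bacteria | medium = LB with kanamycin 50 µg/mL | signal = OD at 615 nm | schedule = 37 °C, 20 h exposure | evaluation = % inhibition of E. coli growth | compound dosing = one dose of 10 µM final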
An asterisk follows results filed as active; . = no result given. Rows were chosen to be rich in hits. Some 6.9% of all compounds tested hit in one or more screens of this group. Rule as the data show it, unless noted: active = inhibition above about 30%; inactive = the rest.

SMILES | FAK blocker | Pyk2 oligo antag | PostGolgi ctrl | PostGolgi yeast | Calb biofilm kill | Ecoli tolC
Cc1nc(Nc2ccc(F)cc2)[nH]c(=O)c1CCC(C)C | 1 | -0.08 | 32* | 3 | 7 | 31
O=C1c2ccccc2C(=O)N1OCc1ccccc1 | -1 | -0.23 | 7 | -18 | 5 | -10
O=C1CCCCC(=O)N(c2ccccc2)c2ccccc21 | 2 | 1.3 | 32* | 7 | 1 | -5
CCCOc1ccc(/C(O)=C2/C(=O)C(=O)N(CCN(C)C)C2c2ccc(O)c(OC)c2)cc1 (centres undefined) | . | 1.6 | 13 | 3 | 0 | -18
COc1ccc(NC(=O)c2onc(C)c2Cl)cc1OC | -1 | . | 34* | 2 | 12 | .
CCCCOc1ccc(S(=O)(=O)Nc2cc(OC)ccc2OC)cc1 | -4 | -1.7 | 51* | 2 | . | 70*
CCCNC(=O)CNC(=S)N(Cc1cc(OC)c(OC)c(OC)c1)C1CCCC1 | . | 0.18 | . | . | . | .
Brc1ccccc1Cn1c(-c2cncs2)nc2ccccc21 | 4 | . | 63* | 8 | 8 | 62*
Nc1[nH]c(=S)[nH]c(=O)c1-c1ccccc1 | -1 | 0.32 | -8 | -4 | 7 | -7
O=C1CSCC(=O)N1c1ccccc1 | -2 | 0.46 | 5 | -1 | 8 | .
Cc1ccc(O)c(-c2cc3ccccc3[nH]2)c1 | -2 | -1.2 | 9 | 1 | 7 | 100*
CN(C1CCCCC1)S(=O)(=O)c1ccc(NC(=O)C2CCCCC2C(=O)O)cc1 (centres undefined) | -2 | 0.49 | 33* | -6 | 7 | 25
O=C(c1c(Cl)cccc1Cl)N1CCN(c2ccccn2)CC1 | 6 | 0.44 | -11 | -3 | -3 | 0
O=C(CSc1nnnn1C1CC2CCC1C2)Nc1ccnc2ccccc12 (centres undefined) | . | -0.04 | 12 | 3 | 3 | 50
COc1ccc(OCC(=O)Nc2ccc3c(c2)nc(CN2CCCC2)n3C)cc1 | 3 | -0.34 | 3 | -1 | 3 | .
CCOC(=O)N1CCN(C(=O)c2ccc3c(c2)sc2nc(-c4ccc(OC)cc4)cn23)CC1 | 1 | 1.1 | 11 | 1 | . | 0
COC(=O)C1=C(CSc2nc3c(cc2C#N)CN(C)CC3)OC(N)=C(C#N)C1c1ccccc1F (centres undefined) | 14 | 0.13 | . | . | 4 | .
O=Cc1cn(-c2ccccc2)nc1-c1cc2c(ccc3ccccc32)oc1=O | 9 | 1.4 | 26 | -3 | 0 | .
CC(c1ccccc1F)n1cc(C(=O)NCCCn2ccnc2)nn1 (centres undefined) | -2 | 1.5 | . | . | 5 | .
Cc1cc(N2CCN(c3nc(N4CCOCC4)nc4ccccc34)CC2)c2ccccc2n1 | -1 | . | . | . | -3 | -1
CCOC(=O)/C(=C\c1ccccc1)C(=O)c1cc(C(C)=O)c(Nc2ccccc2)s1 | -1 | -3* | 60* | 19 | 8 | .
CC(C)CNC(=S)NC1CC2CCCC(C1)N2Cc1ccco1 (centres undefined) | 2 | 0.13 | 31* | -9 | . | .
CCn1c(=O)c2ccccc2n2c(SCC(=O)NCc3cccs3)nnc12 | 0 | 0.16 | 0 | 6 | 5 | -1
N#Cc1ccc(-n2c(-c3ccccc3)nnc2-c2ccccc2)cc1C#N | 2 | -2 | 41* | 4 | 4 | .
CCNC(=O)Cc1ccc(NS(=O)(=O)c2ccc(F)cc2)cc1 | -8 | 0.32 | -17 | 11 | 1 | 0
SMILES | FAK blocker | Pyk2 oligo antag | PostGolgi ctrl | PostGolgi yeast | Calb biofilm kill | Ecoli tolC
CC(=O)NC1=NN(c2ccccc2)C(=O)C1 | -2 | -0.46 | -5 | 0 | . | .
CCOC(=O)N1CCC(NC(=O)CCN2C(=O)C3C4C=CC(C4)C3C2=O)CC1 (centres undefined) | . | -0.39 | 0 | 1 | 8 | -12
Cn1c(=O)c2ncn(CC(=O)NCCOc3ccccc3)c2n(C)c1=O | 0 | 0.71 | 1 | 30* | 7 | 8
O=C(c1ccc2c(c1)N(Cc1ccccc1)C(=O)c1ccccc1S2)N1CCCC1 | -8 | -2.5 | 45* | 29 | 10 | .
CCCc1nc(SCC(=O)N2CCC(Cc3ccccc3)CC2)c2c(=O)n(C)c(=O)n(C)c2n1 | 1 | . | 38* | 22 | 4 | 75*
Cc1cc(=O)[nH]c(Nc2c(C)n(C)n(-c3ccccc3)c2=O)n1 | 2 | -0.56 | -8 | -3 | 7 | -6
CCOC(=O)Cc1c(C)nc2c(C#N)c[nH]n2c1=O | -1 | -0.53 | 8 | 4 | 1 | .
CCCn1c2ccccc2c2nnc(SCC(=O)OCC)nc21 | 2 | -1 | 39* | 4 | 10 | 6
O=c1c2cn[nH]c2nc(SCc2ccc3c(c2)OCCO3)n1-c1ccccc1 | 2 | -3.7* | 16 | -3 | 7 | 20
Cc1ccc2cc(CN(Cc3ccco3)C(=O)NCc3ccccc3)c(=O)[nH]c2c1C | 0 | -1.6 | 7 | 12 | 6 | 1
Cc1cc(C)c2c(c1)SC1=NC(c3ccccc3)(C(F)(F)F)NC(=O)N12 (centres undefined) | 1 | 2 | 43* | 10 | 4 | .
COC(=O)c1ccccc1S(=O)(=O)N1Cc2cc([N+](=O)[O-])ccc2Oc2ccccc21 | 2 | -2.3 | 19 | 20 | -2 | .
O=c1nc(NC2CCCC2)ccn1Cc1cccc(Br)c1 | 3 | -0.73 | 50* | -6 | 5 | 11
O=C(Nc1cccc(Cl)c1)c1ccc2c(=O)n3c(nc2c1)CCCCC3 | 6 | -1.8 | 22 | 7 | -2 | 30
C=CCOc1c(OC)cc(Cl)cc1C1NC(=O)NC(C)=C1C(C)=O (centres undefined) | -1 | -1.7 | -4 | -5 | 5 | 13
CC(C)(C)c1ccc(C(=O)Nc2ccccc2NC(=O)c2ccco2)cc1 | -3 | -1 | . | . | 4 | .
Cc1cc(SCC(=O)N2CCC(c3noc4ccc(F)cc34)CC2)nc2ccccc12 | 5 | -0.89 | 34* | 10 | 5 | 35
Cc1noc(NC(=O)c2ccc(F)cc2)c1C#N | 4 | -0.82 | 4 | 7 | . | .
CC(C)n1ncc(C(N)=O)c1N | 6 | 0.22 | 9 | 12 | 1 | -27
CCOC(=O)C1C(=O)C=C(c2ccc(Br)cc2)CC1c1ccco1 (centres undefined) | 1 | -1.1 | 20 | -7 | 6 | .
CCOC(=O)C1=C(CSc2nccn2C)NC(=O)NC1c1cc(C)ccc1C (centres undefined) | 2 | 0.95 | 9 | -11 | 2 | .
COc1ccc(Cl)cc1NC(=O)C(C)Sc1nncn1C (centres undefined) | -5 | -0.29 | 11 | -4 | 8 | .
Cn1c(=O)c2c(nc(N3CCCCCC3)n2Cc2cccc3ccccc23)n(C)c1=O | . | -1.1 | 62* | 8 | 1 | 74*
Cc1ccc(NC(=O)CS(=O)CC(=O)NC(C)CCc2ccco2)cc1Cl (centres undefined) | 0 | 0.61 | 47* | 8 | 5 | 9
C(=N\n1cnnc1)/c1cn(Cc2ccccc2)c2ccccc12 | . | 0 | 16 | -2 | 7 | 11
Cn1nc(-c2ccccc2F)c2cc(C(=O)Nc3ccc4c(c3)OCCO4)sc21 | -1 | -2.1 | 52* | 20 | 1 | .
Cn1c(=O)n(C/C=C/c2ccccc2)c(=O)c2c1nc1n2CCCN1c1ccc(F)cc1 | . | -1.7 | 31* | 2 | 2 | 35
O=C(c1cn(-c2ccccc2)nc1-c1cccs1)N1CCN(c2ccccn2)CC1 | -1 | -0.73 | 54* | -3 | 8 | 19
CC1=C(C#N)C(=O)OC(C)(C)C1 | 0 | 0.73 | 2 | 10 | 2 | 11
CC1CN(c2cc(-c3ccccc3)c3ccccc3n2)CC(C)O1 (centres undefined) | 0 | 0.02 | 25 | 13 | 4 | .
